Screens (PubChem)
MBD2 DNA inh = inhibitors of MBD2 binding to methylated DNA, primary screen, biochemical, TR-FRET, DNA-binding domain, human | Methyl-CpG-binding domain protein 2 (Homo sapiens), Q9UBB5 | MBD2 binding to methylated oligonucleotide | inhibition, % at 4.4 µM | 0.31% of 370,000 active | AID 686964, 2013; in the data active means inhibition above about 13%
TDP2 absorb = human TDP2 enzyme inhibitors, primary screen, biochemical, epi absorbance, recombinant enzyme; inhibition, % at 12.8 µM; 0.34% of 370,000 active; AID 720702, 2013; Tyrosyl-DNA phosphodiesterase 2 (Homo sapiens), O95551; T5PNP hydrolysis, p-nitrophenol absorbance 415 nm;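 active means inhibition above the mean of all tested compounds plus 3 SD, set per campaign, cut at about 25% in these data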;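 further: 0% = DMSO with enzyme and 100% = buffer with substrate but no TDP2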
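Test system: human TDP2 enzyme; Input: 120 nM TDP2 per well; Buffer or medium: Mg2+-containing Tris-HCl buffer, pH 7.5; Reagent: 5 mM T5PNP; Dosing: 12.8 µM single point, 1% DMSO; Incubation: reaction 2 h, 37 °C; Detection: p-Nitrophenol epi absorbance; Read-out: % inhibition relative to enzyme-containing and enzyme-free wells; Replicates: single well per compound.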
CASP6 VEID inh = human caspase-6 inhibitors, primary screen, biochemical, VEID-R110 fluorescence, single point, set 2; 0.53% of 350,000 active; P55212; inhibition, % at 12.5 µM; purified caspase-6, Z-VEID-R110 cleavage fluorescence;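 active means mean inhibition across replicates at least about 35%, with every replicate also reaching that limit, limit read from the data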;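 further: 0% = median of neutral control wells and 100% = no fluorescence left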
NSD2 inh = NSD2 histone methyltransferase inhibitors, primary screen, biochemical, AlphaScreen, single concentration, set 2; Histone-lysine N-methyltransferase NSD2 (Homo sapiens), O96028; AID 743445, 2014; NSD2 peptide methylation, 120 min; 0.54% of 310,000 active; inhibition, % at 12.5 µM; in the data active means inhibition above about 50%
Target sequence (O96028 whole entry, looked up): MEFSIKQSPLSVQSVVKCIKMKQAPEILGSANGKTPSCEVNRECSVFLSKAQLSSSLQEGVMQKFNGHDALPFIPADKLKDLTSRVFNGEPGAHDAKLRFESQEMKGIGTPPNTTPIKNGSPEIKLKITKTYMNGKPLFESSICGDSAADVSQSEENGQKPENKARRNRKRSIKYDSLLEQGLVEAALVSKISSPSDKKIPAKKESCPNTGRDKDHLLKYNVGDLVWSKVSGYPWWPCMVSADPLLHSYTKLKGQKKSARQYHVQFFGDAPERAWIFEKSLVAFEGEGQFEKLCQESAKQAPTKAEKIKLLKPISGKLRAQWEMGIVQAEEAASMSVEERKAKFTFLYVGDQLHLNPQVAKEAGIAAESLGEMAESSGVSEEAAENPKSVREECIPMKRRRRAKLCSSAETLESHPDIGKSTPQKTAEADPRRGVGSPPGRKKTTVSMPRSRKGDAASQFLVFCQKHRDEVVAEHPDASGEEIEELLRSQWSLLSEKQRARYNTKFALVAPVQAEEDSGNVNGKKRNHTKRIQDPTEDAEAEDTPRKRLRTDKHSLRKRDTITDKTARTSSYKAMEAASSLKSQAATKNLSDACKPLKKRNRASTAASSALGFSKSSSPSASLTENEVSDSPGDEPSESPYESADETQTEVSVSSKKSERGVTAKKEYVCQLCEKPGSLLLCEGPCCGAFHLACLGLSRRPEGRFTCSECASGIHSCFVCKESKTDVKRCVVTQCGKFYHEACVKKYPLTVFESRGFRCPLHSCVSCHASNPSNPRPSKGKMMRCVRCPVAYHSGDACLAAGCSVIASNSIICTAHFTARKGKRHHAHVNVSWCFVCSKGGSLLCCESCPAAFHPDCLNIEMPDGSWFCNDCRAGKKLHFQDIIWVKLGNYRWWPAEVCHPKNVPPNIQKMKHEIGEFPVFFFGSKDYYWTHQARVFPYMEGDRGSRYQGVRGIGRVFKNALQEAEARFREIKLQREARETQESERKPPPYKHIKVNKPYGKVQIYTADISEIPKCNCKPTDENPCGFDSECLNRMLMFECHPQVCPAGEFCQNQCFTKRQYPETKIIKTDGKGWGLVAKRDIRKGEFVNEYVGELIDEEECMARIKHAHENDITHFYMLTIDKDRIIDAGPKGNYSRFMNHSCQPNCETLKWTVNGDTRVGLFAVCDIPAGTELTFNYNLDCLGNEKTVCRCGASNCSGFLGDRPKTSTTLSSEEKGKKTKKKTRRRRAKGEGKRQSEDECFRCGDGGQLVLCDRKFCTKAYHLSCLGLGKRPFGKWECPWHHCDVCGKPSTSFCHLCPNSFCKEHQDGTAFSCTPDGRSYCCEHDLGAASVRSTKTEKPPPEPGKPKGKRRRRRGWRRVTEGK
LEDGF integ inh = blockers of LEDGF/p75-dependent integrase strand transfer – biochemical, TR-FRET, high throughput, primary screen | TR-FRET IN-LEDGF/p75 DNA integration, Eu/Cy5 | inhibition, % at 3.7 µM | 0.64% of 370,000 active;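 active means inhibition above the screen-wide mean plus 3 SD, cut at about 13% in these data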;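 further: signal is the Cy5 over europium emission ratio at 671 and 618 nm; 0% = plate median of compound wells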
UHRF1 MBD2 ctr = UHRF1 methylated DNA binding inhibitors, primary screen, counter-screen for MBD2 inhibitor project, biochemical, TR-FRET, human UHRF1, single concentration; E3 ubiquitin-protein ligase UHRF1 (Homo sapiens), Q96T88; UHRF1 binding to methylated oligo; inhibition, % at 4.4 µM; 0.75% of 370,000 active; AID 687016, 2013; in the data active means inhibition above about 21%;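 further: UHRF1 SRA domain binding a hemimethylated CpG hairpin DNA probe; 0% = median of test compound wells and 100% = reference inhibitor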
An asterisk follows results filed as active; · = no result given. Only some compounds are listed: those with a hit (about 1.9% of all), similar ones and a draw of the others.

SMILES	MBD2 DNA inh	TDP2 absorb	CASP6 VEID inh	NSD2 inh	LEDGF integ inh	UHRF1 MBD2 ctr
COc1cccc(C#Cc2ccc([C@@H]3[C@H](CO)N4C(=O)CN(C(=O)c5ccncc5)C[C@@H]34)cc2)c1	·	·	-3	·	·	·
COc1ccc2c3c(n(C)c2c1)[C@@H](CO)NCC31CCN(Cc2cc(F)ccc2F)CC1	·	·	2	·	·	·
COc1ccc(OCc2cn(CC(=O)c3ccc(O)cc3)nn2)cc1	12	11	11	·	6	22*
CC1=NN(c2ccc(Cl)c(C(=O)O)c2)C(=O)/C1=C\c1ccc(-c2ccc(C(=O)O)cc2)o1	-3	-7	54*	8	-1	3
CC(C)(C)Cc1c(-c2ccc(F)cc2)nc2ccc(Br)cn12	-3	-15	2	·	1	21*
Cc1cc(C)c(S(=O)(=O)/N=C2/C=C(Sc3ncn[nH]3)C(=O)c3ccccc32)cc1C	-7	67*	·	·	42*	7
O=C1NC(=O)/C(=C\c2ccc(Br)o2)S1	2	0	49*	11	11	45*
O=C(CN1CCOCC1)NCC[C@@H]1CC[C@@H](NS(=O)(=O)c2ccc(F)cc2)[C@@H](CO)O1	·	·	1	·	·	·
O=C(COC(=O)/C=C/c1cccc(C(F)(F)F)c1)NCc1ccco1	6	2	3	0	28*	2
OC[C@H]1Nc2ccc(-c3cccc(F)c3)cc2[C@H]2[C@@H]1CCN2Cc1ccncc1	·	·	0	·	·	·
CN(C)C(=O)C[C@H]1C[C@H]2c3cc(NS(=O)(=O)c4ccccc4)ccc3O[C@H]2[C@H](CO)O1	·	·	1	·	·	·
Cc1ccc(NC(=O)c2ccc(S(=O)(=O)NCC3CCCO3)cc2)cc1 (stereo not drawn)	5	-21	·	-5	4	6
Cc1ccc(S(=O)(=O)N2[C@H](CC(=O)c3cccc4ccccc34)OC[C@@H]2C(C)C)cc1	6	-1	-3	·	4	2
O=C(ONC(=O)C1CCCCC1C(=O)NOC(=O)c1ccccc1)c1ccccc1 (stereo not drawn)	-2	2	40*	-14	3	2
CC(C)(C)Cc1c(-c2ccccc2)nc2ccc(Cl)cn12	9	3	-2	·	-4	21*
COc1cccc(C(NC(=O)C2CCN(CCCOc3ccccc3)CC2)c2ccccn2)c1 (stereo not drawn)	2	2	38*	5	-4	0
O=C(NC1CCN(S(=O)(=O)c2cccc([N+](=O)[O-])c2)CC1)C1CCCCC1	3	-13	4	3	3	1
CCC(=O)N(C1=C(NC)C(=O)c2ccccc2C1=O)C(C)C	-5	6	72*	·	1	0
O=C(Nc1c(-c2ccc(Cl)cc2)[nH][nH]c1=O)c1ccccc1Cl	-5	2	1	·	-5	-8
COCCNC(=O)C[C@H]1C[C@@H]2c3cc(NC(=O)Nc4ccc(OC)cc4)ccc3O[C@@H]2[C@@H](CO)O1	·	·	-3	·	·	·
COc1ccc(/C=C/C(=O)O)cc1Cl	0	1	0	1	-4	43*
O=C(CCSc1ccccc1)Nc1ccccc1Br	13	-2	-4	-1	2	26*
O=C(O)C[C@H]1CC[C@H]2[C@@H](COC[C@H](O)CN2S(=O)(=O)c2ccc(Oc3ccccc3)cc2)O1	·	·	40*	·	·	·
CC(/C=C/c1ccco1)=N\NC(=O)c1cccnc1	-5	10	·	1	11	-1
O=C1CCCc2oc3c(c21)CCCC3	12	-8	0	13	-6	23*
SMILES	MBD2 DNA inh	TDP2 absorb	CASP6 VEID inh	NSD2 inh	LEDGF integ inh	UHRF1 MBD2 ctr
COC(=O)c1ccc(/C=C/c2c(-c3ccsc3)sc3ccccc23)cc1	-1	0	-3	·	2	23*
Cc1csc(N=Cc2ccc([N+](=O)[O-])o2)n1	10	4	7	-1	21*	22*
Clc1cccc(Cc2c(-c3cccc(Cl)c3)nc3ccc(Br)cn23)c1	5	-5	-1	·	-3	3
C[C@H](CO)N1C[C@H](C)[C@H](CN(C)Cc2ccccc2)Oc2ccc(NC(=O)C3CC3)cc2C1=O	·	·	2	·	·	·
Cc1cc(NC(=O)CSc2sc3c(O)cc(=O)[nH]c3c2C#N)ccc1Br	4	4	9	·	2	4
CC(C)c1ccc(S(=O)(=O)/N=C2\C=C(NS(=O)(=O)c3ccccc3)C(=O)c3ccccc32)cc1	-16	25*	22	112*	25*	-4
c1ccc(CN2CCCC3(CCCN(Cc4nc(CC5CC5)no4)C3)C2)cc1 (stereo not drawn)	2	-5	1	9	0	4
Cc1nc(SC2CC(=O)N(c3cc(Cl)cc(Cl)c3)C2=O)nc2c1CCCC2 (stereo not drawn)	2	0	·	6	4	3
CN1C(=O)c2cc(NC(=O)c3ccccc3)ccc2OC[C@@H]2O[C@H](CC(=O)O)CC[C@@H]21	·	·	2	·	·	·
O=C(/C=C/c1ccco1)OCC(=O)N1CCCCC1	1	9	50*	4	3	3
C[C@@H]1CCCCO[C@H](CN(C)S(=O)(=O)c2ccc(F)cc2)[C@H](C)CN([C@H](C)CO)C(=O)c2cc(NS(=O)(=O)c3ccccc3)ccc2O1	·	·	-1	·	·	·
COc1ccc(CN(C(=O)c2cc(=O)c3ccccc3o2)C2CCS(=O)(=O)C2)cc1OC (stereo not drawn)	9	-6	-9	-3	2	22*
COc1cc(OC)c(OC)cc1CCC(C)NCCC(c1ccccc1)c1ccccc1 (stereo not drawn)	7	5	1	71*	-3	0
COc1ccccc1Nc1ccc(C(=O)NC2CCCCC2)cn1	-2	-10	2	0	-2	27*
O=c1oc(-c2ccccc2)cc2ccccc12	0	1	-1	·	2	-3
CCOc1ccc(N=CC2=C(O)CC(c3ccco3)CC2=O)cc1 (stereo not drawn)	-3	12	·	-2	-2	-3
CCOc1cc(/C=N/NC(=O)c2ccc(-c3csc(Nc4ccc(C)cc4)n3)cc2)ccc1OCC(=O)O	-4	3	50*	-5	2	0
O=C(Nc1ccccc1)c1nc[nH]c1C(=O)Nc1ccccc1F	-3	6	49*	·	2	1
Cc1ccc2c(c1)c1c(n2CC(O)CNC(CO)(CO)CO)CCCC1 (stereo not drawn)	2	10	-4	·	1	-4
Cc1nn(CCc2n[nH]c(=S)n2-c2ccc(F)c(Cl)c2)c(C)c1[N+](=O)[O-]	2	5	·	2	0	-3
Cc1ccc(S(=O)(=O)Nc2ccc3c(c2)C(=O)N([C@H](C)CO)C[C@H](C)[C@H](CN(C)C(=O)Nc2ccc(F)cc2)OCCCC[C@@H](C)O3)cc1	·	·	-1	·	·	·
